Measurements: ChEMBL document CHEMBL4706590, “Design and characterization of cereblon-mediated androgen receptor proteolysis-targeting chimeras” (Eur J Med Chem, 2020)

System: VCaP
Test: Antiproliferative activity against human VCaP cells assessed as reduction in cell viability after 6 days by CellTiter-Glo assay
Assay type: functional
Conditions: 144 h, time 6 day
Summary of the method: (§1)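 LNCaP seeded at 1.5 × 10³ and VCaP at 4 × 10³ cells per well in 96-well plates. Cells grown in IMDM with 10% FBS and antibiotic-antimycotic at 37 °C, 5% CO2, with DMSO as vehicle. IC50 from nonlinear regression of log(inhibitor) versus response.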
`CC1(C)[C@H](NC(=O)c2ccc(N3CCN(CCOC4CCN(C(=O)COc5ccc6nnn(C7CCC(=O)NC7=O)c(=O)c6c5)CC4)CC3)cc2)C(C)(C)[C@H]1Oc1ccc(C#N)c(Cl)c1` (some centres not stated) gave a CC50 of 141 nM.
Work on `CC1(C)[C@H](NC(=O)c2ccc(N3CCN(CC4CCN(C(=O)C5CN(c6ccc7nnn(C8CCC(=O)NC8=O)c(=O)c7c6)C5)CC4)CC3)cc2)C(C)(C)[C@H]1Oc1ccc(C#N)c(Cl)c1` (some centres not stated) yielded a CC50 of 38 nM.
With `CC1(C)[C@H](NC(=O)c2ccc(N3CCN(CC4CCN(C(=O)C5CCN(c6ccc7nnn(C8CCC(=O)NC8=O)c(=O)c7c6)CC5)CC4)CC3)cc2)C(C)(C)[C@H]1Oc1ccc(C#N)c(Cl)c1` (some centres not stated) the CC50 was 45 nM.

System: not listed separately
Test: Half life in ICR mouse at 30 mg/kg, po by LC-MS/MS analysis
Assay type: ADME, organism-based
Conditions: in vivo, 30 mg/kg
Summary of the method: (§2)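 Male ICR mice, 7 weeks old. Single dose of 5 mg/kg IV or IP in 5% DMSO, 52% PEG400, 3% Tween 80 in water, or 30 mg/kg PO in 20% PEG400 and 3% Tween 80 in water. Retro-orbital blood sampled over time. Plasma protein-precipitated with acetonitrile (1:10) and analysed by LC-MS/MS. Parameters from noncompartmental analysis of mean data, n = 3.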
Molecule `CC1(C)[C@H](NC(=O)c2ccc(N3CCN(CC4CCN(C(=O)C5CN(c6ccc7nnn(C8CCC(=O)NC8=O)c(=O)c7c6)C5)CC4)CC3)cc2)C(C)(C)[C@H]1Oc1ccc(C#N)c(Cl)c1` (some centres not stated) has a t1/2 of 26.7 h.

System: not listed separately
Test: AUCt in ICR mouse at 5 mg/kg, ip by LC-MS/MS analysis
Assay type: ADME, organism-based
Parameters: dose 5 mg/kg
Conditions: in vivo
Summary of the method: as §2
`CC1(C)[C@H](NC(=O)c2ccc(N3CCN(CC4CCN(C(=O)C5CN(c6ccc7nnn(C8CCC(=O)NC8=O)c(=O)c7c6)C5)CC4)CC3)cc2)C(C)(C)[C@H]1Oc1ccc(C#N)c(Cl)c1` (some centres not stated) gave an AUCt of 24200 ng·h/mL.

Molecular target: T1, Protein cereblon/Androgen receptor (Homo sapiens, UniProt P10275+Q96SW2)
T1 sequence (P10275 whole entry, looked up): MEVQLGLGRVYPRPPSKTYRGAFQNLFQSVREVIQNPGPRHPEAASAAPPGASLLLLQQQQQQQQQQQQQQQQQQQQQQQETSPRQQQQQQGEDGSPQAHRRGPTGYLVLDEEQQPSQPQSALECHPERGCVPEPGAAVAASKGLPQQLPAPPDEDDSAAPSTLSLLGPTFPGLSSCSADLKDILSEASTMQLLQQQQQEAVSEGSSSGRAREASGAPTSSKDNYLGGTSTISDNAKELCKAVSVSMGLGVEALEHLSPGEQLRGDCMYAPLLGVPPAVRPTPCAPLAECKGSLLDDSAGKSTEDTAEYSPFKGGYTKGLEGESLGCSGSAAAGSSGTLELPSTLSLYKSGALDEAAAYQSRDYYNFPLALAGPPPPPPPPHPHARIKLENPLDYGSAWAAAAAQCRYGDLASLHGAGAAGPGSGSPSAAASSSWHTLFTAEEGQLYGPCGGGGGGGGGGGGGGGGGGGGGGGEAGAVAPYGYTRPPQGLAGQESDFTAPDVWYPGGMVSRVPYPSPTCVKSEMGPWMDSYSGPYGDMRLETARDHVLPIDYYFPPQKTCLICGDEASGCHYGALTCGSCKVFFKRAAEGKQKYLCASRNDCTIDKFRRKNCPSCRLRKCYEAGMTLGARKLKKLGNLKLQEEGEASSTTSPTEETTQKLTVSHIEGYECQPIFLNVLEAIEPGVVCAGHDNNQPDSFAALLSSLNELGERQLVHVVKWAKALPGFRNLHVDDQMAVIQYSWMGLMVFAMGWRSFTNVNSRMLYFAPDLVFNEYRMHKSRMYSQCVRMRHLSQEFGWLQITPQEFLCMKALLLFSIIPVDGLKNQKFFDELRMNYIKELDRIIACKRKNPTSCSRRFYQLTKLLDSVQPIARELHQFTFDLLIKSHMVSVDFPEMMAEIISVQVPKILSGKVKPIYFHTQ
T1 sequence (Q96SW2 whole entry, looked up): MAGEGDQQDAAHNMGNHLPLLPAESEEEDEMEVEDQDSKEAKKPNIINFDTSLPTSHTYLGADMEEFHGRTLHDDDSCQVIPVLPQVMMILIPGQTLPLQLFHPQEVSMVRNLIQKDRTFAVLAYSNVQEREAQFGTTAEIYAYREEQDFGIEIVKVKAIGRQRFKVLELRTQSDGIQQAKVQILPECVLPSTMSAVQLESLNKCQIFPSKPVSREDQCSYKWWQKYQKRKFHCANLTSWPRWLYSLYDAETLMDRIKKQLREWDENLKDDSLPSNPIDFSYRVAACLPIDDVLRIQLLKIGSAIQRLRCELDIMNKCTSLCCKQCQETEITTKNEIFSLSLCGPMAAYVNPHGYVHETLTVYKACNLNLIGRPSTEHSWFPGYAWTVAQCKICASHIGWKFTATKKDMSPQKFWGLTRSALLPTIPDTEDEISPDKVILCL
Test: Protac activity at CRBN/AR in human LNCaP cells assessed as AR degradation at 10 uM by Western blotting analysis relative to control
Assay type: cell-based
Conditions: not given
Summary of the method: (§3)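 LNCaP (IMDM) or 22RV1 (RPMI 1640) cells with 10% FBS at 37 °C, 5% CO2, treated with DMSO vehicle as control. Cells lysed in RIPA buffer (50 mM Tris-HCl pH 7.5, 150 mM NaCl, 1% Triton X-100, 0.1% SDS, 0.5% deoxycholate, protease inhibitors). Protein quantified by Bradford assay. Immunoblotted for AR with tubulin as loading control, HRP chemiluminescence detection.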
With `CC1(C)[C@H](NC(=O)c2ccc(N3CCN(CCOC4CCN(C(=O)COc5ccc6nnn(C7CCC(=O)NC7=O)c(=O)c6c5)CC4)CC3)cc2)C(C)(C)[C@H]1Oc1ccc(C#N)c(Cl)c1` (some centres not stated) the Activity was 94%.
With `CC1(C)[C@H](NC(=O)c2ccc(N3CCN(CC4CCN(C(=O)C5CN(c6ccc7nnn(C8CCC(=O)NC8=O)c(=O)c7c6)C5)CC4)CC3)cc2)C(C)(C)[C@H]1Oc1ccc(C#N)c(Cl)c1` (some centres not stated) the Activity was 83%.
In the case of `CC1(C)[C@H](NC(=O)c2ccc(N3CCN(CC4CCN(C(=O)C5CCN(c6ccc7nnn(C8CCC(=O)NC8=O)c(=O)c7c6)CC5)CC4)CC3)cc2)C(C)(C)[C@H]1Oc1ccc(C#N)c(Cl)c1` (some centres not stated), the Activity is reported as 94%.

System: not listed separately
Test: Half life in ICR mouse at 5 mg/kg, ip by LC-MS/MS analysis
Assay type: ADME, organism-based
Conditions: in vivo
Summary of the method: as §2
`CC1(C)[C@H](NC(=O)c2ccc(N3CCN(CC4CCN(C(=O)C5CN(c6ccc7nnn(C8CCC(=O)NC8=O)c(=O)c7c6)C5)CC4)CC3)cc2)C(C)(C)[C@H]1Oc1ccc(C#N)c(Cl)c1` (some centres not stated) gave a t1/2 of 4.82 h.

System: LNCaP
Test: Antiproliferative activity against human LNCaP cells assessed as reduction in cell viability after 6 days by CellTiter-Glo assay
Assay type: functional
Conditions: 144 h, time 6 day
Summary of the method: as §1
`CC1(C)[C@H](NC(=O)c2ccc(N3CCN(CCOC4CCN(C(=O)COc5ccc6nnn(C7CCC(=O)NC7=O)c(=O)c6c5)CC4)CC3)cc2)C(C)(C)[C@H]1Oc1ccc(C#N)c(Cl)c1` (some centres not stated) showed a CC50 of 1300 nM.
For `CC1(C)[C@H](NC(=O)c2ccc(N3CCN(CC4CCN(C(=O)C5CN(c6ccc7nnn(C8CCC(=O)NC8=O)c(=O)c7c6)C5)CC4)CC3)cc2)C(C)(C)[C@H]1Oc1ccc(C#N)c(Cl)c1` (some centres not stated), the CC50 was 89 nM.
In the case of `CC1(C)[C@H](NC(=O)c2ccc(N3CCN(CC4CCN(C(=O)C5CCN(c6ccc7nnn(C8CCC(=O)NC8=O)c(=O)c7c6)CC5)CC4)CC3)cc2)C(C)(C)[C@H]1Oc1ccc(C#N)c(Cl)c1` (some centres not stated), the CC50 is reported as 108 nM.

System: not listed separately
Test: Tmax in ICR mouse at 30 mg/kg, po by LC-MS/MS analysis
Assay type: ADME, organism-based
Conditions: in vivo, 30 mg/kg
Summary of the method: as §2
`CC1(C)[C@H](NC(=O)c2ccc(N3CCN(CC4CCN(C(=O)C5CN(c6ccc7nnn(C8CCC(=O)NC8=O)c(=O)c7c6)C5)CC4)CC3)cc2)C(C)(C)[C@H]1Oc1ccc(C#N)c(Cl)c1` (some centres not stated) gave a Tmax of 0.67 h.

System: not listed separately
Test: Metabolic stability in mouse liver microsomes assessed as compound remaining at 1 uM after 30 mins in presence of NADPH-regenerating system
Assay type: ADME, Microsome
Conditions: read-out: Stabilty
Summary of the method: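 Mouse liver microsomes at 0.5 mg protein/mL in 100 mM PBS, pH 7.4. Reaction started with NADPH-regenerating solution (1.3 mM NADP+, 3.3 mM glucose-6-phosphate, 0.4 U/mL G6PDH, 3.3 mM MgCl2). Incubated 30 min at 37 °C, stopped with ice-cold acetonitrile, centrifuged. Percent remaining reported as mean ± SD, n = 3.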
For `CC1(C)[C@H](NC(=O)c2ccc(N3CCN(CC4CCN(C(=O)C5CN(c6ccc7nnn(C8CCC(=O)NC8=O)c(=O)c7c6)C5)CC4)CC3)cc2)C(C)(C)[C@H]1Oc1ccc(C#N)c(Cl)c1` (some centres not stated), the remaining at 0.5 h, 1 µM was 92.8%.
For `CC1(C)[C@H](NC(=O)c2ccc(N3CCN(CC4CCN(C(=O)C5CCN(c6ccc7nnn(C8CCC(=O)NC8=O)c(=O)c7c6)CC5)CC4)CC3)cc2)C(C)(C)[C@H]1Oc1ccc(C#N)c(Cl)c1` (some centres not stated), the remaining at 0.5 h, 1 µM was 74.3%.

Molecular target: T1, Protein cereblon/Androgen receptor
Test: Protac activity at CRBN/AR in human LNCaP cells assessed as AR degradation at 1 uM by Western blotting analysis relative to control
Assay type: cell-based
Conditions: not given
Summary of the method: as §3
With `CC1(C)[C@H](NC(=O)c2ccc(N3CCN(CCOC4CCN(C(=O)COc5ccc6nnn(C7CCC(=O)NC7=O)c(=O)c6c5)CC4)CC3)cc2)C(C)(C)[C@H]1Oc1ccc(C#N)c(Cl)c1` (some centres not stated) the Activity was 98%.
Work on `CC1(C)[C@H](NC(=O)c2ccc(N3CCN(CC4CCN(C(=O)C5CN(c6ccc7nnn(C8CCC(=O)NC8=O)c(=O)c7c6)C5)CC4)CC3)cc2)C(C)(C)[C@H]1Oc1ccc(C#N)c(Cl)c1` (some centres not stated) yielded an Activity of 96%.
For `CC1(C)[C@H](NC(=O)c2ccc(N3CCN(CC4CCN(C(=O)C5CCN(c6ccc7nnn(C8CCC(=O)NC8=O)c(=O)c7c6)CC5)CC4)CC3)cc2)C(C)(C)[C@H]1Oc1ccc(C#N)c(Cl)c1` (some centres not stated), the Activity was 89%.

Molecular target: T1, Protein cereblon/Androgen receptor
Test: Protac activity at CRBN/AR in human LNCaP cells assessed as AR degradation at 0.1 uM by western blotting analysis relative to control
Assay type: cell-based
Conditions: not given
Summary of the method: as §3
Molecule `CC1(C)[C@H](NC(=O)c2ccc(N3CCN(CCOC4CCN(C(=O)COc5ccc6nnn(C7CCC(=O)NC7=O)c(=O)c6c5)CC4)CC3)cc2)C(C)(C)[C@H]1Oc1ccc(C#N)c(Cl)c1` (some centres not stated) has an Activity of 86%.
For `CC1(C)[C@H](NC(=O)c2ccc(N3CCN(CC4CCN(C(=O)C5CN(c6ccc7nnn(C8CCC(=O)NC8=O)c(=O)c7c6)C5)CC4)CC3)cc2)C(C)(C)[C@H]1Oc1ccc(C#N)c(Cl)c1` (some centres not stated), the Activity was 96%.
`CC1(C)[C@H](NC(=O)c2ccc(N3CCN(CC4CCN(C(=O)C5CCN(c6ccc7nnn(C8CCC(=O)NC8=O)c(=O)c7c6)CC5)CC4)CC3)cc2)C(C)(C)[C@H]1Oc1ccc(C#N)c(Cl)c1` (some centres not stated) showed an Activity of 90%.

System: not listed separately
Test: Half life in ICR mouse at 5 mg/kg, iv by LC-MS/MS analysis
Assay type: ADME, organism-based
Conditions: in vivo
Summary of the method: as §2
`CC1(C)[C@H](NC(=O)c2ccc(N3CCN(CC4CCN(C(=O)C5CN(c6ccc7nnn(C8CCC(=O)NC8=O)c(=O)c7c6)C5)CC4)CC3)cc2)C(C)(C)[C@H]1Oc1ccc(C#N)c(Cl)c1` (some centres not stated) showed a half-life of 4.48 h.

System: not listed separately
Test: Cmax in ICR mouse at 30 mg/kg, po by LC-MS/MS analysis
Assay type: ADME, organism-based
Parameters: route oral, dose 30 mg/kg
Conditions: in vivo
Summary of the method: as §2
Work on `CC1(C)[C@H](NC(=O)c2ccc(N3CCN(CC4CCN(C(=O)C5CN(c6ccc7nnn(C8CCC(=O)NC8=O)c(=O)c7c6)C5)CC4)CC3)cc2)C(C)(C)[C@H]1Oc1ccc(C#N)c(Cl)c1` (some centres not stated) yielded a Cmax of 50 ng/mL.

System: not listed separately
Test: AUCt in ICR mouse at 5 mg/kg, iv by LC-MS/MS analysis
Assay type: ADME, organism-based
Parameters: dose 5 mg/kg
Conditions: in vivo
Summary of the method: as §2
Molecule `CC1(C)[C@H](NC(=O)c2ccc(N3CCN(CC4CCN(C(=O)C5CN(c6ccc7nnn(C8CCC(=O)NC8=O)c(=O)c7c6)C5)CC4)CC3)cc2)C(C)(C)[C@H]1Oc1ccc(C#N)c(Cl)c1` (some centres not stated) has an AUC(0-t) of 24100 ng·h/mL.

System: not listed separately
Test: Cmax in ICR mouse at 5 mg/kg, ip by LC-MS/MS analysis
Assay type: ADME, organism-based
Parameters: route intraperitoneal, dose 5 mg/kg
Conditions: in vivo
Summary of the method: as §2
With `CC1(C)[C@H](NC(=O)c2ccc(N3CCN(CC4CCN(C(=O)C5CN(c6ccc7nnn(C8CCC(=O)NC8=O)c(=O)c7c6)C5)CC4)CC3)cc2)C(C)(C)[C@H]1Oc1ccc(C#N)c(Cl)c1` (some centres not stated) the Cmax was 5540 ng/mL.

System: not listed separately
Test: AUCt in ICR mouse at 30 mg/kg, po by LC-MS/MS analysis
Assay type: ADME, organism-based
Parameters: dose 30 mg/kg
Conditions: in vivo
Summary of the method: as §2
For `CC1(C)[C@H](NC(=O)c2ccc(N3CCN(CC4CCN(C(=O)C5CN(c6ccc7nnn(C8CCC(=O)NC8=O)c(=O)c7c6)C5)CC4)CC3)cc2)C(C)(C)[C@H]1Oc1ccc(C#N)c(Cl)c1` (some centres not stated), the AUCt was 440 ng·h/mL.

System: not listed separately
Test: Tmax in ICR mouse at 5 mg/kg, ip by LC-MS/MS analysis
Assay type: ADME, organism-based
Conditions: in vivo
Summary of the method: as §2
For `CC1(C)[C@H](NC(=O)c2ccc(N3CCN(CC4CCN(C(=O)C5CN(c6ccc7nnn(C8CCC(=O)NC8=O)c(=O)c7c6)C5)CC4)CC3)cc2)C(C)(C)[C@H]1Oc1ccc(C#N)c(Cl)c1` (some centres not stated), the Tmax was 2 h.
